proCasp3 act: activates human procaspase-3 | P42574 | recombinant procaspase-3 D3A, Ac-DEVD-pNA absorbance 405 nm | activation, % at 8.5 µM | 330,000 compounds, 0.11% hits | AID 463141;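 active = activation above the mean of all tested compounds plus 3 SD, cut at about 21% in these data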;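 note: 0% = DMSO alone and 100% = DMSO wells spiked with extra 5 µM PC-3 D3A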
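Assay system – Procaspase-3 D3A mutant, all three cleavage aspartates alanine · Controls – DMSO-only low control, 5 µM PC-3 D3A high control · Schedule – 1 h compound preincubation, 2 h substrate hydrolysis at 25 °C · Signal – 405 nm absorbance of p-nitroaniline, reads at 0 and 120 min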
Arrestin-AP2 inh: human beta-arrestin and AP2 interaction inhibition; FITC-arrestin peptide / GST-AP2 beads, flow cytometry; AP2 beta2 appendage carries R879A mutation; inhibition, % at 10 µM; 340,000 compounds, 0.31% hits;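 active = inhibition above a set limit, near 3 SD of compounds lacking own fluorescence, cut at about 54% in these data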;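 note: plate controls were DMSO wells for no effect and 5 µM unlabelled arrestin peptide for full effect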
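System: GST-AP2 R879A glutathione beads | Also added: FITC-arrestin peptide, 50 nM | Times: 12 min plus 1 h, RT | Signal: Bead flow cytometry, FITC channel | Buffer or medium: PBS with 0.05% Tween 20 and 0.1% BSA | Read-out basis: Percent drop in bead-associated FITC signal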
proCasp7 act: counter-screen for procaspase-3 activators: activators of human procaspase-7; P55210; recombinant procaspase-7, Ac-DEVD-pNA absorbance 405 nm; D23A/D198A/D206A triple mutant, cannot self-cleave; scale: DMSO 0, 5 µM enzyme 100; activation, % at 8.5 µM; 330,000 compounds, 0.093% hits;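 active = percent activation above the screen-wide mean plus 3 SD, cut at about 25% in these data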
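Assay system: Uncleavable procaspase-7 mutant enzyme; Input: 2 µM procaspase-7 mutant as dispensed; Also added: DEVD-pNA substrate; Medium: Zinc-free HEPES pH 7.4 with 300 mM NaCl, 0.01% Triton X-100; Timing: 1 h compound preincubation, 2 h substrate cleavage, 25 °C; Measured by: Epi-absorbance of released pNA at 405 nm, two timepoints.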
HGIII-sPLA2 inh: Inhibits HGIII-sPLA2 liposome hydrolysis, primary screen; Q9NZ20; QFRET BODIPY PC-A2 liposome hydrolysis, fluorescence; inhibition, % at 12.2 µM; 370,000 compounds, 0.56% hits; AID 743126;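 active = inhibition above mean plus 3 SD of compounds lying within the high and low control bounds, cut at about 19% in these data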;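 note: 0% = median of test compound wells and 100% = no enzyme DMSO wells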
PLC-gamma1 inh: inhibitors of human phospholipase C gamma1; purified PLC-gamma1, fluorogenic substrate, fluorescence; 370,000 compounds, 0.84% hits; P19174; inhibition, % at 12.2 µM; in the data active = inhibition above about 9.5%
Target sequence (P19174 whole entry, looked up): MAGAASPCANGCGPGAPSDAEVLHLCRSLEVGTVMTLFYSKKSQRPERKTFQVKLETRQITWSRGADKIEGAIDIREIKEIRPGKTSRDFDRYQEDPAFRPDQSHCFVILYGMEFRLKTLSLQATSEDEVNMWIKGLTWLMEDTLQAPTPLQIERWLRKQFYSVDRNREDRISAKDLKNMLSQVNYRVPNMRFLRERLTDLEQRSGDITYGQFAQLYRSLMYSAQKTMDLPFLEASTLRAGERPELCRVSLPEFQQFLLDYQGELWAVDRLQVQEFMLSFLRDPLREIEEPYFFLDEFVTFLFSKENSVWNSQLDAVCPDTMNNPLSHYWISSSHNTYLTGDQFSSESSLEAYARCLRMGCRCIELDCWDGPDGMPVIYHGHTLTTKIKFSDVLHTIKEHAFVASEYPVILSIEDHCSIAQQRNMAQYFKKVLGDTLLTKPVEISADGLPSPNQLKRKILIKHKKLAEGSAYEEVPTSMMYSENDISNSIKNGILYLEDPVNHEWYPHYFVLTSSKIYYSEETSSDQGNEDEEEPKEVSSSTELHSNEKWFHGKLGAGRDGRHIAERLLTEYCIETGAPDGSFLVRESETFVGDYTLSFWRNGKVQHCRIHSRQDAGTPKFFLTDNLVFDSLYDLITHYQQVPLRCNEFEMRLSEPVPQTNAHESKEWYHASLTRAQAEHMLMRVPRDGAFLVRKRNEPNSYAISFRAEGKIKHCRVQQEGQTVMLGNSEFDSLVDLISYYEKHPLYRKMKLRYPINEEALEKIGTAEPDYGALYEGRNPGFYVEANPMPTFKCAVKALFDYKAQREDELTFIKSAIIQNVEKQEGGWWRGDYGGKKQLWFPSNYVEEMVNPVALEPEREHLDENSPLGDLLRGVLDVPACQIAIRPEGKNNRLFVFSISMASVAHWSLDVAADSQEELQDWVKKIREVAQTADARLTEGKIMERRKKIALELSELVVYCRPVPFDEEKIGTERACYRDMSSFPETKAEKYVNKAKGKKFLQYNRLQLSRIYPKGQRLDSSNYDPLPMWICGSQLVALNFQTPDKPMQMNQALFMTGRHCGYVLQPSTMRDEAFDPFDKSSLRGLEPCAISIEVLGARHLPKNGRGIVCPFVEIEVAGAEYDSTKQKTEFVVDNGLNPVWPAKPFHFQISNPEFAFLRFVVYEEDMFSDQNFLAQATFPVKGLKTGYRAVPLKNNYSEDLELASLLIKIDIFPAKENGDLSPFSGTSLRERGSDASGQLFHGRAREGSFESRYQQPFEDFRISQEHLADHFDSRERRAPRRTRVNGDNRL
PLC-beta3 inh: PLC-beta3 (human) inhibition, primary screen; Q01970; Purified PLC-beta3, fluorogenic substrate, fluorescence; inhibition, % at 12.2 µM; 370,000 compounds, 0.18% hits; in the data active = inhibition above about 11%;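 note: 0% = median of compound wells on plate and 100% = full blocker control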
Arr AP2 CP1: inhibitors of human beta-arrestin and AP2 interaction | AID 504908 | GST-AP2 beads, FITC arrestin peptide binding, flow cytometry; GST-fused beta2-adaptin appendage, R879A mutant | 1,300 compounds, 2% hits | inhibition, % at 10 µM | shares compounds with Arrestin-AP2 inh;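 active = inhibition above a set limit, roughly 3 SD of non-fluorescent compound noise, cut at about 38% in these data; inactive = inhibition at or below that limit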;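 note: loss of bead fluorescence from 50 nM FITC arrestin peptide bound to appendage; 0% = negative control wells and 100% = excess unlabelled arrestin peptide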
GST GSH counter: counter-screen for beta-arrestin AP2 inhibitors: GST-GSH bead binding. GST-fluorescein binding to GSH beads, fluorescence. 1,300 compounds, 2% hits. AID 588338. shares compounds with Arrestin-AP2 inh. inhibition, % at 10 µM;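 active = inhibition above 50%, about 3 SD of the inhibition seen with non-fluorescent compounds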;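 note: fluorescein maleimide labelled GST captured on 4 micron glutathione beads; higher means more loss of bead fluorescence from quenching or blocked binding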
* hit, by the source's call; . = no result shown. Most compounds without a hit are left out; they make up all but 1.9% or so of the library.

SMILES	proCasp3 act	Arrestin-AP2 inh	proCasp7 act	HGIII-sPLA2 inh	PLC-gamma1 inh	PLC-beta3 inh	Arr AP2 CP1	GST GSH counter
Cc1ccc2nc(N(CCN(C)C)C(=O)c3ccc4c(c3)OCCO4)sc2c1	-1	0	10	3	1	-4	.	.
CCOC(=O)c1ccccc1NC(=O)c1nc2nccc(C)n2n1	4	98*	8	-3	4	1	-16	1
COc1ccccc1OCCC(=O)OCC(=O)Nc1ccc2c(c1)OCO2	-13	11	6	-4	-3	-7	.	.
Cc1cc2nc(-c3ccc(NC(=O)C(C)C)cc3)oc2cc1C	-7	60*	0	-12	-45	-58	-10	0
CCN1C(c2ccccc2)=C(c2ccccc2)S/C1=C\C=C1/SC(=S)N(C)C1=O	5	75*	-1	12	-6	-62	18	43
COC(=O)[C@@]12CCCCC3=C1N(CCC3)C(=O)[C@H]2CC(=O)N1CCOCC1	.	.	.	8	0	-2	.	.
O=C(NCC1CCCO1)c1ccc(-c2ccccc2Cl)o1 (stereo not drawn)	7	62*	4	6	-1	3	1	-7
CNC(=O)c1cc(S(=O)(=O)N2CC(C)OC(C)C2)ccc1N1CCCCC1 (stereo not drawn)	.	16	.	-1	0	-7	0	-15
CCOC(=O)c1sc(NC(=O)c2ccc(OC)cc2)nc1C	1	-6	-6	2	3	2	.	.
CCCC1CCC2(CC1)CCC2OC(=O)Nc1cccc(Cl)c1 (stereo not drawn)	.	.	.	-3	1	2	.	.
COc1cc(C(=O)NC2CCCCC2)ccc1OCc1ccc(Cl)cc1Cl	9	106*	2	-3	-1	1	-8	-2
CCOc1cc(-c2c(C#N)c(N)nc3c2CCCC3C)ccc1O (stereo not drawn)	2	5	6	-42	-30	-34	.	.
O=C(CCn1c(=S)[nH]c2ccccc2c1=O)Nc1ccc(F)cc1	13	74*	3	8	-1	-6	14	84*
O=C(O)c1ccc(-n2nc(-c3ccccc3O)nc2-c2ccccc2O)cc1	.	.	.	-10	-5	-14	.	.
CC(C)N(C(=O)[C@H]1CC(CC(=O)NCc2ccco2)C(=O)N2CCc3c([nH]c4ccccc34)[C@]12C)C(C)C (stereo partly drawn)	5	2	-4	-12	0	3	.	.
O=C(OC1CCOC1=O)c1cccc(S(=O)(=O)Nc2cccc(Cl)c2)c1 (stereo not drawn)	-1	63*	1	-35	4	-192	-10	-4
COc1cccc(CNC(=O)c2ccncc2)c1	-3	68*	1	7	-2	-6	-5	-2
C#Cc1cccc(OCC(C)CN2CCC(C(O)(c3ccccc3)c3ccccc3)CC2)c1 (stereo not drawn)	.	.	.	-14	2	2	.	.
CC1(C)C2CCC1(CS(=O)(=O)N1CCC(C(N)=O)CC1)C(=O)C2 (stereo not drawn)	-10	4	5	2	-1	-6	.	.
O=C1CSC(=S)N1	1	-2	-1	16	7	1	.	.
COc1cccc(-c2nnc(SCC(=O)Nc3ccc(Oc4ccccc4)cc3)n2Cc2ccco2)c1	.	.	.	-13	0	-5	.	.
Cn1nc(C(=O)N2CCN(c3ccc(Cl)cc3)CC2)c2c1-c1ccccc1S(=O)(=O)C2	-3	55*	-10	1	3	-8	-7	-14
O=C(c1cc(-c2ccc(Cl)cc2)nc2ccccc12)N1CCN(c2ncccn2)CC1	.	.	.	6	-2	-1	.	.
COc1ccc(-c2cc(C(=O)Nc3c(C)n(C)n(-c4ccccc4)c3=O)c3ccccc3n2)cc1OC	8	56*	2	-1	-60	-98	-10	-3
CNC(=O)C(=O)Nc1ccc2c(c1)N(S(=O)(=O)c1cccs1)CCC2	1	1	7	3	2	2	.	.
SMILES	proCasp3 act	Arrestin-AP2 inh	proCasp7 act	HGIII-sPLA2 inh	PLC-gamma1 inh	PLC-beta3 inh	Arr AP2 CP1	GST GSH counter
Cc1cc(C)n2[nH]c(=O)c(N=Nc3cccc(Cl)c3)c2n1	3	90*	2	5	1	3	2	-5
COc1ccccc1CCC(=O)N1CCN(S(=O)(=O)c2cc(C(F)(F)F)ccc2Cl)CC1	-3	2	14	-5	-1	-1	.	.
Cc1ccc(-c2nnc3n2N=C(c2ccc4ccccc4c2)CS3)cc1	.	.	.	1	0	0	.	.
CCCc1noc2c1C(c1cc(Br)ccc1F)C(C#N)=C(N)N2 (stereo not drawn)	-2	0	3	-33	2	-3	.	.
Cc1no[n+]([O-])c1COc1cccc(/C=C2\N=C(c3ccccc3)OC2=O)c1	-2	68*	11	0	-3	3	4	-7
COc1ccc(N(Cc2ccccc2)S(=O)(=O)c2cccc(C(=O)Nc3ncccc3C)c2)cc1	-1	-13	0	-18	2	-6	.	.
COc1ccc(NC2=C(Cl)C(=O)N(CCc3ccccc3)C2=O)cc1	6	-6	-10	3	1	1	.	.
CCOc1ccc2nc(NC(=O)CS(=O)(=O)c3ccccc3)sc2c1	9	81*	15	-34	4	4	4	-2
CC1C(c2ccccc2)=[N+]([O-])C2(CCCCC2)N1O (stereo not drawn)	-1	74*	5	-1	0	2	-9	-6
Cc1ccc(-c2nnn(CC(=O)NCc3ccccc3)n2)c(-n2cnnn2)c1	-3	8	-1	-7	1	0	.	.
COc1ccc(CN2C(=O)N3Cc4ccccc4C3CS2(=O)=O)cc1 (stereo not drawn)	.	.	.	6	0	0	.	.
Cc1cc(C)cc(NC(=O)CSc2nc3nc(C)cc(C)n3n2)c1	-2	68*	-1	-5	1	-2	-7	5
CCOc1ccc(NC(=O)CC2C(=O)N(c3ccc(OC)cc3)C(=O)N2CCc2ccc(OC)c(OC)c2)cc1 (stereo not drawn)	-4	56*	-2	-15	1	1	0	-1
COc1ccc(S(=O)(=O)N2CCN(C)CC2)cc1NC(=O)c1ccccc1C	0	26	-3	6	2	-6	-1	-4
CCCCN1C[C@@H]2CSCCS(=O)(=O)N2C1=O	.	.	.	13	2	1	.	.
COc1cc(C(=O)OCC(=O)c2c(N)n(C)c(=O)n(C)c2=O)ccc1OCCC(C)C	5	55*	4	4	1	6	6	-4

High-throughput results deposited in PubChem BioAssay by several laboratories.
